Source: ChEMBL document CHEMBL1153366, “Synthesis, discovery and preliminary SAR study of benzofuran derivatives as angiogenesis inhibitors” (Bioorg Med Chem Lett, 2009)
pIC50: −log10 of the molar value.

test system: A549; assay: Antiproliferative activity against human A549 cells after 96 hrs by MTT method; assay type: functional, cell-based; settings: not given; call rule not given here
How it was run: (§1)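 Cancer cells seeded at 1500 cells/well in 96-well plates and allowed 20 h to attach. They were then exposed to compound in 0.1% DMSO over a range of concentrations, with an equal volume of carrier as control, in triplicate. After 96 h, MTT was used to give relative viability. IC50 came from the viability versus concentration relationship.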

Structure (SMILES) | IC50
CCOC(=O)/C=C/c1c(C(=O)OCC)oc2ccc(O)cc12 | Not Active
CCOC(=O)/C=C/c1oc2ccc(O)cc2c1C | Not Active
CCOC(=O)/C=C/c1oc2ccc(O)cc2c1C(=O)OCC | Not Active
CCOC(=O)/C=C/c1c(C)oc2ccc(O)cc12 | Not Active

test system: Bel-7402; assay: Antiproliferative activity against human Bel7402 cells after 96 hrs by MTT method; assay type: functional, cell-based; settings: not given; how it was run: as §1

Structure (SMILES) | IC50
CCOC(=O)/C=C/c1c(C(=O)OCC)oc2ccc(O)cc12 | Not Active
CCOC(=O)/C=C/c1oc2ccc(O)cc2c1C | Not Active
CCOC(=O)/C=C/c1oc2ccc(O)cc2c1C(=O)OCC | Not Active
CCOC(=O)/C=C/c1c(C)oc2ccc(O)cc12 | Not Active

test system: HUVEC; assay: Antiproliferative activity against HUVEC after 96 hrs by MTT method; assay type: functional, cell-based; settings: Homo sapiens
How it was run: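 HUVECs seeded at 1000 cells/well in 96-well plates and left to attach 20 h. Compound added in 0.1% DMSO at several concentrations, with a carrier-only control. Each concentration run in triplicate. After 96 h exposure, viability was read by MTT and expressed relative to control. IC50 was derived from viability versus concentration.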

Structure (SMILES) | pIC50
CCOC(=O)/C=C/c1c(C(=O)OCC)oc2ccc(O)cc12 | 4.49
CCOC(=O)/C=C/c1oc2ccc(O)cc2c1C | < 4.30
CCOC(=O)/C=C/c1oc2ccc(O)cc2c1C(=O)OCC | 5.37
CCOC(=O)/C=C/c1c(C)oc2ccc(O)cc12 | 4.56

test system: MCF7; assay: Antiproliferative activity against human MCF7 cells after 96 hrs by MTT method; assay type: functional, cell-based; settings: not given; how it was run: as §1

Structure (SMILES) | IC50
CCOC(=O)/C=C/c1c(C(=O)OCC)oc2ccc(O)cc12 | Not Active
CCOC(=O)/C=C/c1oc2ccc(O)cc2c1C | Not Active
CCOC(=O)/C=C/c1oc2ccc(O)cc2c1C(=O)OCC | Not Active
CCOC(=O)/C=C/c1c(C)oc2ccc(O)cc12 | Not Active
